# STEP inh: inhibitors of human striatal-enriched phosphatase STEP; hit rate 0.25% among 360,000; inhibition, % at 20 µM; recombinant STEP, OMFP fluorogenic substrate, fluorescence; AID 588621;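 active = inhibition at 20 µM, scaled per plate between control wells, above about 37%, limit read from the data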
#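 System: isolated STEP enzyme; schedule: 20 min enzyme reaction at room temperature, protected from light; medium: Bis-Tris buffer pH 6.0, 2.5 mM DTT, 0.005% Tween 20; signal: fluorescence, 480/540 nm; dosing: single compound dose of 20 µM, 1% DMSO final; also added: OMFP substrate, 25 µM final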
# DNMT1 inh: inhibitors of human DNMT1; P26358; DNMT1 molecular beacon, Hinp1I cleavage, fluorescence; inhibition (reported as % activation of signal), % at 10 µM; hit rate 0.83% among 360,000; AID 588458; in the data active = inhibition above about 50%
# SUMO1-SIM PPI: SUMO1-SIM interaction modulation. P63165. SUMO1 binding to a labelled peptide, TR-FRET, 1 h. inhibition, % at 20 µM. hit rate 0.33% among 360,000; in the data active = inhibition above about 37%
# Target sequence (P63165 whole entry, looked up): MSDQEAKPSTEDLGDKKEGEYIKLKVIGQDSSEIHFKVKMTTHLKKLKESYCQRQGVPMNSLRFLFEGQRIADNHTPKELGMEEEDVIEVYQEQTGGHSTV
# Scp1 inh: inhibitors of human Scp-1 phosphatase | Q9GZU7 | Recombinant Scp1, phosphopeptide, malachite green phosphate absorbance | inhibition, % at 20 µM | hit rate 0.88% among 340,000 | AID 493091;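 active = inhibition above about 50% at 20 µM, limit read from the data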
# Target sequence (Q9GZU7 76-261 limits assumed): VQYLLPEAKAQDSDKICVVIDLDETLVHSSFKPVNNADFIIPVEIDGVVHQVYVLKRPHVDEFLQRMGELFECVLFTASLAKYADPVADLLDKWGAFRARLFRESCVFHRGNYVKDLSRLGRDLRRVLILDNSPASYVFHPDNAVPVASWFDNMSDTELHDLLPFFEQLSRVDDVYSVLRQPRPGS
#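 Assay system: SCP-1 catalytic fragment, aa 76-261 | Buffer or medium: Tris acetate buffer pH 5.5 with MgCl2 and Tween-20 | Compound: One concentration, 20 µM, with 1.0% DMSO | Also added: Phospho 17-mer peptide substrate | Signal: Absorbance at 630 nm | Incubation: 45 min enzyme reaction at room temperature | Measure: % inhibition of SCP-1 phosphate liberation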
# LMPTP block: LMPTP (human) inhibition | P24666 | recombinant LMPTP-A, OMFP fluorogenic substrate, fluorescence intensity | inhibition, % at 20 µM | hit rate 0.22% among 360,000;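 active = compounds that cut the enzyme signal by at least half of the control window in the single-dose screen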
# Target sequence (P24666 whole entry, looked up): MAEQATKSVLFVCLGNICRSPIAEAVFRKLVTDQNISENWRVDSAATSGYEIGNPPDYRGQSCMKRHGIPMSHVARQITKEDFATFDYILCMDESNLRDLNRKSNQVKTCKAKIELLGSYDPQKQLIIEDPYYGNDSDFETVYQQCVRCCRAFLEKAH
#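 Buffer or medium: Bis-Tris pH 6.0, DTT, detergent; Assay system: LMPTP-A enzyme; Quantity: 0.625 nM enzyme; Detection: endpoint fluorescence intensity; Times: 50 min dark incubation at room temperature; Controls: substrate-only low control, DMSO enzyme-plus-substrate high control; Doses: single 20 µM dose; Read-out: percent inhibition versus substrate-only and uninhibited controls; Reagent: 400 µM OMFP.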
# Scp-1 conf: Scp-1 (human) inhibition, single-dose confirmed; shares compounds with Scp1 inh; recombinant SCP-1 catalytic domain, phosphate release, malachite green absorbance; inhibition, % at 20 µM; hit rate 61% among 2,500
# Scp-1 MG ctr: counter-screen for Scp-1 inhibitors: colorimetric interference | Colorimetric interference counterscreen, malachite green absorbance 630 nm | 2,500 tested, under 10 active | apparent inhibition (interference), % at 20 µM | shares compounds with Scp1 inh;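 note: compounds added after enzyme reaction finished so only phosphate colour detection is probed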
# Scp1 DSF: binds human Scp-1, shifting its melting temperature. shares compounds with Scp1 inh. Recombinant SCP1, Sypro Orange thermal shift Tm. thermal shift relative to vanadate control, % at 40 µM. hit rate 25% among 1,500. AID 540329;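 active = substances whose mean melting-temperature shift, as a percentage of the reference inhibitor's shift, reaches about 5.3%, limit read from the data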
# A number is an active result; 0 = inactive; - = no result shown; ! = not confirmed by another sample. The list is not random: actives were taken first. Their share in the collection is about 1.7%.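 Rule for the calls, unless noted: active = inhibition of at least 30% at 20 µM; inactive = the rest.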
SMILES,STEP inh,DNMT1 inh,SUMO1-SIM PPI,Scp1 inh,LMPTP block,Scp-1 conf,Scp-1 MG ctr,Scp1 DSF
C[C@H](CO)N1C[C@H](C)[C@@H](CN(C)Cc2ccc(-c3ccccc3)cc2)Oc2c(NS(=O)(=O)c3cn(C)cn3)cccc2C1=O,0,0,0,69.0,0,0,0,-
CC1(c2ccc(OC(F)F)cc2)NC(=O)N(CC(=O)c2ccc3c(c2)OCO3)C1=O (centres undefined),0,0,0,0,0,-,-,-
O=C(CNC(=O)Cc1ccccc1)NCC(=O)N1CCCCC1,0,0,0,0,0,-,-,-
CCCc1nc2oc3ccccc3c(=O)c2c(=O)n1-c1ccc(C)cc1,0,0,0,0,0,-,-,-
COc1cc(S(=O)(=O)Nc2ccc(C)cc2)ccc1NC(=O)c1ccncc1,0,0,0,54,0,0,0,-
CCOc1ccc(C(=O)Nc2cccc(-c3cc4ccccc4oc3=O)c2)cc1[N+](=O)[O-],0,0,0,93,0,0,0,-
c1ccc(-c2nc3c4ccccc4ccn3c2Cc2ccsc2)cc1,0,0,0,-,0,-,-,-
Cc1cccc(/C=C(\C(=O)O)c2ccc(S(=O)(=O)N3CCCC3)s2)c1,0,62,0,93,0,77,0,0
Cc1ccccc1OCC(=O)NCCCNC(=O)c1cccnc1,0,0,0,0,0,-,-,-
Cc1ccc(-c2csc(C3=C(O)CN(NC(=O)c4ccco4)C3=N)n2)cc1,0,0,0,51,0,35,0,0
CC(=O)c1ccc(NC(=O)c2noc3c2CCC3)cc1,0,0,0,62,0,54,0,0
NCc1csc(NC(=O)Nc2cccc(C(F)(F)F)c2)n1,0,0,0,-,0,-,-,-
Oc1ccc(/C=N/N=C/c2ccc(O)c(O)c2)cc1O,0,0,0,0,0,-,-,-
CCn1c(C)[n+](CC)c2ccc(S(=O)(=O)N(C)C)cc21,0,0,0,89.1,0,0,0,-
Cc1ccccc1C(=O)OCC(=O)NCc1ccco1,0,0,0,53,0,0,0,-
Cc1ccc(NC(=O)CN2CC(C)SC2=NC2CCCCC2)cc1 (centres undefined),0,0,0,79!,0,0,0,-
Cc1ccc(Cl)cc1NC(=O)CSc1sc2c(O)cc(=O)[nH]c2c1C#N,0,0,0,56,0,62,0,16
COc1ccc(OC(C)C(=O)NC2CCCCCCC2)cc1 (centres undefined),0,0,0,0,0,-,-,-
Cc1csc(NC(=O)c2cc(C)nc3ccccc23)n1,0,0,0,0,0,-,-,-
COc1cc(/C=C(\C#N)C(=O)NCc2ccccc2)ccc1OCc1ccc(C(=O)O)cc1,0,0,0,0,0,-,-,-
O=C(C=Cc1ccccc1)c1ccc([N+](=O)[O-])cc1,0,0,0,0,0,-,-,-
CS(=O)(=O)N(CC(=O)N1CCCCCC1)c1ccc(Cl)cc1,0,0,0,59,0,0,0,-
CCN(CC)C(=O)COc1ccc2oc(-c3ccco3)cc(=O)c2c1,0,0,0,74,0,49,0,0
Cc1cc(C(=O)N/N=C/c2cc(Br)ccc2OC(=O)c2ccccc2)n[nH]1,0,0,0,94,0,64,0,0
O=C(N/N=C\c1cccnc1)c1cc(-c2ccc(Cl)s2)[nH]n1,0,0,0,62,0,53,0,0
SMILES,STEP inh,DNMT1 inh,SUMO1-SIM PPI,Scp1 inh,LMPTP block,Scp-1 conf,Scp-1 MG ctr,Scp1 DSF
Cc1cc(C=O)c(C)n1-c1cccc(C(=O)O)c1,0,0,0,53,0,52,0,0
COc1ccc(OC)c(S(=O)(=O)N2CCCC(N3CCN(c4ccccc4)CC3)C2)c1 (centres undefined),0,0,0,0,0,-,-,-
Cc1cc(C(F)F)n2nc(C(=O)Nc3sc4c(c3C(N)=O)CCC4)nc2n1,0,0,0,61.0,0,55.0,0,0
O=C(O)CCC(=O)N1N=C(c2c(-c3ccccc3)c3cc(Cl)ccc3[nH]c2=O)CC1c1ccco1 (centres undefined),0,0,0,0,0,-,-,-
COc1ccc2cc(C(=O)NCc3ccco3)c(=Nc3ccc(C(=O)O)cc3)oc2c1,0,0,0,63,0,34,0,0
O=C(Nc1cc([N+](=O)[O-])ccc1O)c1ccc2c(c1)C(=O)N(Cc1ccco1)C2=O,0,0,0,55,0,0,0,-
O=C(CCCn1c(=S)[nH]c2cc3c(cc2c1=O)OCO3)NCCc1ccccc1Cl,0,0,0,0,0,-,-,-
O=C(CC1Oc2ccccc2NC1=O)NCCCN1CCCC1=O (centres undefined),0,0,0,0,0,0,0,-
O=C1CC(=O)N2N=C(c3ccc([N+](=O)[O-])cc3)SC2=N1,0,0,0,69,0,68,0,6.2
O=C1c2cccnc2C(=O)N1CO,0,0,0,0,0,-,-,-
CCOc1ccc(S(=O)(=O)N2CCCCC2)cc1NC(=O)CN1C(=O)NC(C)(C2CC2)C1=O (centres undefined),0,0,0,0,0,-,-,-
CCCCn1c(-c2ccco2)nc2oc3ccccc3c(=O)c2c1=O,0,0,0,62.0,0,0,0,-
Cc1ccc(OCC(=O)N(C)CC(=O)NCc2ccco2)c(Br)c1,0,0,0,70,0,75,0,0
CN(CCCn1ccc(NC(=O)OCc2ccccc2)nc1=O)Cc1ccco1,0,0,0,-,0,-,-,-
COc1ccc2c(c1)C(CC(=O)NN)CCC2 (centres undefined),0,0,0,0,0,-,-,-
O=C(NC(=O)c1ccccc1O)c1ccc(C(F)(F)F)cc1,0,0,0,83,0,68,0,0
Cc1nnc(SCC(=O)Nc2sccc2C#N)s1,0,0,0,60,0,40,0,0
COC(=O)c1ccc(NC(=S)N2CCC(C(N)=O)CC2)cc1,0,0,0,68,0,0,0,-
CCn1c(SCC(=O)Nc2oc(C)c3c(C)n[nH]c(=O)c23)nc2sc(C)c(C)c2c1=O,0,0,0,66,0,0,0,-
Cn1c(N)c(C(=O)CSc2nnc3n2CCCCC3)c(=O)n(C)c1=O,0,0,0,0,0,-,-,-
CC(=O)Nc1cc(NC(C)=O)cc(C(=O)N2CCCC3CCCCC32)c1 (centres undefined),0,0,0,61,0,54,0,5.7
O=C([C@H]1O[C@@H](n2ccc(=O)[nH]c2=O)[C@H](O)[C@@H]1O)N1CCC(F)(F)CC1,0,0,0,-,0,-,-,-
COc1ccccc1NC(=O)CSc1nc2[nH]ncc2c(=O)[nH]1,0,0,0,0,0,-,-,-
O=C(/C=C/c1ccc(Cl)cc1)NC(=S)Nc1ccccc1C(=O)O,0,0,0,58,0,67,0,7.8

# Source: PubChem (Sanford-Burnham Center for Chemical Genomics)
